In brackets after ≈: the same amount, converted by molar mass. Activity calls are given as the source filed them. The calls are words filed in the database; no cut-off is given here.
Columns and labels:
Mus musculus [1] = experiment: Antitubercular activity (12.5 mg/kg) in the 31-day murine model; format: functional
Procedure, shortened: (§1)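 Female Swiss mice (14–16 g), 10 per treated group and 20 infected controls, were infected i.v. with 0.1 mL of a 2 mg/mL M. tuberculosis H37Rv suspension. Oral dosing was in 0.5 mL 1.0% gum tragacanth, starting day 3 post-infection, twice daily, 5 days/week for 4 weeks. Percent survival was recorded at day 31; active meant survival consistently >80%.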

Mus musculus [2] = experiment: Antitubercular activity (100 mg/kg) in the 31-day murine model; format: functional; procedure, shortened: as §1
Mus musculus [3] = experiment: Antitubercular activity (50 mg/kg) in the 31-day murine model; format: functional; procedure, shortened: as §1
Mus musculus [4] = experiment: Antitubercular activity (25 mg/kg) in the 31-day murine model; format: functional; procedure, shortened: as §1
Proteus mirabilis [5] = experiment: Minimum inhibitory dilution of medicated rat urine tested in vitro for antibacterial activity against Proteus mirabilis; Less than 1:2; format: functional
Staphylococcus aureus [6] = experiment: Minimum inhibitory dilution of medicated rat urine tested in vitro for antibacterial activity against Staphylococcus aureus; Equal to 1:4; format: functional
Staphylococcus aureus [7] = experiment: In vitro minimum inhibitory concentration against Staphylococcus aureus; format: functional; settings: Staphylococcus aureus; read-out: MIC
Procedure, shortened: (§2)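 Compounds were dissolved in water, or in water with the minimum DMSO needed to keep them in solution, and tested by an established dilution method. A ">" prefix means the DMSO solvent blank was inhibitory at that level.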

Proteus mirabilis [8] = experiment: In vitro minimum inhibitory concentration against Proteus mirabilis; format: functional; settings: Proteus mirabilis; read-out: MIC; procedure, shortened: as §2
Staphylococcus aureus [9] = experiment: Minimum inhibitory dilution of medicated rat urine tested in vitro for antibacterial activity against Staphylococcus aureus; Equal to 1:2; format: functional
Proteus mirabilis [10] = experiment: Minimum inhibitory dilution of medicated rat urine tested in vitro for antibacterial activity against Proteus mirabilis; Equal to 1:4; format: functional
Staphylococcus aureus [11] = experiment: Minimum inhibitory dilution of medicated rat urine tested in vitro for antibacterial activity against Staphylococcus aureus; Less than 1:2; format: functional
Mus musculus [12] = experiment: Antitubercular activity (6.25 mg/kg) in the 31-day murine mice model; NA=Not active; format: functional, organism-based; procedure, shortened: as §1
Mus musculus [13] = experiment: Antitubercular activity (12.5 mg/kg) in the 31-day murine mice model; NA=Not active; format: functional, organism-based; procedure, shortened: as §1
Mus musculus [14] = experiment: Antitubercular activity (3.1 mg/kg) in the 31-day murine mice model; NA=Not active; format: functional, organism-based; procedure, shortened: as §1
Mus musculus [15] = experiment: Antitubercular activity (25 mg/kg) in the 31-day murine mice model; NA=Not active; format: functional, organism-based; procedure, shortened: as §1
Mus musculus [16] = experiment: Antitubercular activity (50 mg/kg) in the 31-day murine mice model; NA=Not active; format: functional, organism-based; procedure, shortened: as §1
Mus musculus [17] = experiment: Antitubercular activity (100 mg/kg) in the 31-day murine mice model; NA=Not active; format: functional, organism-based; procedure, shortened: as §1
Mus musculus [18] = experiment: Antitubercular activity (12.5 mg/kg) in the 31-day murine mice model; format: functional; procedure, shortened: as §1
Mus musculus [19] = experiment: Antitubercular activity (3.1 mg/kg) in the 31-day murine mice model; format: functional; procedure, shortened: as §1
Mus musculus [20] = experiment: Antitubercular activity (6.25 mg/kg) in the 31-day murine mice model; format: functional; procedure, shortened: as §1
Staphylococcus aureus [21] = experiment: Minimum inhibitory dilution of medicated rat urine tested in vitro for antibacterial activity against Staphylococcus aureus; Equal to 1:32; format: functional
Proteus mirabilis [22] = experiment: Minimum inhibitory dilution of medicated rat urine tested in vitro for antibacterial activity against Proteus mirabilis; Equals to 1:16; format: functional
Staphylococcus aureus [23] = experiment: Minimum inhibitory dilution of medicated rat urine tested in vitro for antibacterial activity against Staphylococcus aureus; Equal to 1:64; format: functional
Proteus mirabilis [24] = experiment: Minimum inhibitory dilution of medicated rat urine tested in vitro for antibacterial activity against Proteus mirabilis; Equal to 1:8; format: functional
Staphylococcus aureus [25] = experiment: Minimum inhibitory dilution of medicated rat urine tested in vitro for antibacterial activity against Staphylococcus aureus; Equal to 1:16; format: functional
Mus musculus [26] = experiment: Antitubercular activity (100 mg/kg) in the 31-day murine mice model; format: functional; procedure, shortened: as §1
Mus musculus [27] = experiment: Antitubercular activity (25 mg/kg) in the 31-day murine mice model; format: functional; procedure, shortened: as §1
Mus musculus [28] = experiment: Antitubercular activity (50 mg/kg) in the 31-day murine mice model; format: functional; procedure, shortened: as §1
Proteus mirabilis [29] = experiment: Minimum inhibitory dilution of medicated rat urine tested in vitro for antibacterial activity against Proteus mirabilis; Equal to 1:16; format: functional

Row | SMILES | MID (Proteus mirabilis [5]) | MIC (Staphylococcus aureus [7]) | MIC (Proteus mirabilis [8]) | MID (Staphylococcus aureus [11]) | other results
1 | CC[C@@H](CO)NCCN[C@@H](CC)CO [ETHAMBUTOL] | – | – | – | – | Survival (Mus musculus [1]): 0%; Survival (Mus musculus [2]): 100%; Survival (Mus musculus [3]): 90%; Survival (Mus musculus [4]): 30%
2 | CC1=CC(=Nn2cccc2)C=C(C)C1=O | <0.5 | 31.3 µg/mL (≈ 156 µM) | > 125 µg/mL | – | MID (Staphylococcus aureus [6]): 0.25
3 | NC1=CC(=O)C=C/C1=N/n1cccc1 | – | 15.6 µg/mL (≈ 83.3 µM) | 125 µg/mL (≈ 668 µM) | – | MID (Staphylococcus aureus [9]): 0.5; MID (Proteus mirabilis [10]): 0.25
4 | c1ccc(Nc2ccc(Nn3cccc3)cc2)cc1 | <0.5 | 31.3 µg/mL (≈ 126 µM) | > 250 µg/mL | <0.5 | –
5 | Oc1ccc(Nn2cccc2)c(Cl)c1 | 0.5 | 62.5 µg/mL (≈ 300 µM) | > 125 µg/mL | <0.5 | –
6 | Oc1cccc(Nn2cccc2)c1 | <0.5 | 62.5 µg/mL (≈ 359 µM) | 500 µg/mL (≈ 2870 µM) | <0.5 | –
7 | CC1=CC(=N/n2cccc2)/C=CC/1=N/n1cccc1 | <0.5 | > 62.5 µg/mL | > 62.5 µg/mL | <0.5 | –
8 | CN(C)C1=CC(=O)C=C/C1=N/n1cccc1 | <0.5 | 62.5 µg/mL (≈ 290 µM) | > 125 µg/mL | <0.5 | –
9 | Cc1ccc(C(=O)Oc2ccc(N(C(=O)c3ccc(C)cc3)n3cccc3)cc2)cc1 | <0.5 | 125 µg/mL (≈ 305 µM) | > 62.5 µg/mL | <0.5 | Survival (Mus musculus [12]): inactive; Survival (Mus musculus [13]): inactive; Survival (Mus musculus [14]): inactive; Survival (Mus musculus [15]): inactive; Survival (Mus musculus [16]): inactive; Survival (Mus musculus [17]): inactive
10 | NNC(=O)c1ccncc1 [ISONIAZID] | – | – | – | – | Survival (Mus musculus [18]): 100%; Survival (Mus musculus [19]): 100%; Survival (Mus musculus [20]): 100%
11 | O=C1CN(/N=C/c2ccc([N+](=O)[O-])o2)C(=O)N1 [NITROFURANTOIN] | – | 15.6 µg/mL (≈ 65.5 µM) | > 62.5 µg/mL | – | MID (Staphylococcus aureus [21]): 0.03125
12 | CN(c1ccc(O)cc1)n1cccc1 | <0.5 | 125 µg/mL (≈ 664 µM) | > 250 µg/mL | <0.5 | –
13 | Cc1ccc(C)n1N=C1C=CC(=O)C=C1 | <0.5 | ≤ 7.8 µg/mL | 62.5 µg/mL (≈ 312 µM) | – | MID (Staphylococcus aureus [9]): 0.5
14 | Oc1ccc(Nn2cccc2)cc1 | – | ≤ 7.8 µg/mL | 31.3 µg/mL (≈ 180 µM) | – | Survival (Mus musculus [18]): 100%; Survival (Mus musculus [19]): 0%; MID (Proteus mirabilis [22]): 0.0625; MID (Staphylococcus aureus [23]): 0.01562; Survival (Mus musculus [20]): 100%
15 | Cc1ccc(C)n1Nc1ccc(O)cc1 | <0.5 | ≤ 7.8 µg/mL | 15.6 µg/mL (≈ 77.1 µM) | – | MID (Staphylococcus aureus [6]): 0.25
16 | O=C(O)c1cccn1Nc1ccc(O)cc1 | – | 500 µg/mL (≈ 2290 µM) | 500 µg/mL (≈ 2290 µM) | – | MID (Proteus mirabilis [24]): 0.125; MID (Staphylococcus aureus [25]): 0.0625
17 | C1=CC(=Nn2cccc2)C=CC1=Nn1cccc1 | – | > 125 µg/mL | > 62.5 µg/mL | – | Survival (Mus musculus [18]): 100%; Survival (Mus musculus [26]): 100%; Survival (Mus musculus [27]): 100%; Survival (Mus musculus [19]): 10%; Survival (Mus musculus [28]): 100%; MID (Staphylococcus aureus [25]): 0.0625; MID (Proteus mirabilis [29]): 0.0625; Survival (Mus musculus [20]): 80%
18 | COc1ccc(Nn2cccc2)cc1 | – | > 125 µg/mL | > 125 µg/mL | – | MID (Staphylococcus aureus [21]): 0.03125; MID (Proteus mirabilis [29]): 0.0625
